In ChEMBL document CHEMBL1148530, “Discovery of new antitubercular oxazolyl thiosemicarbazones” (J Med Chem, 2006):
In brackets after ≈: the same amount, converted by molar mass. Activity calls are given as the source filed them. No cut-off for these calls is given here.

Key:
[1] = test system: Mycobacterium tuberculosis; experiment: Antimycobacterial activity against Mycobacterium tuberculosis H37Rv; type: functional
Outline: (§1)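 MIC determined by agar dilution, following the NCCLS-recommended approach, in duplicate. Strains were M. tuberculosis H37Rv and a multidrug-resistant M. tuberculosis. Concentrations were tested up to 25 µg/mL.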

[2] = test system: Mycobacterium tuberculosis; experiment: Antimycobacterial activity against Mycobacterium tuberculosis H37Rv at 25 ug/ml; type: functional, organism-based; outline: as §1
[3] = test system: Mycobacterium tuberculosis; experiment: Activity against Mycobacterium tuberculosis H37Rv infected in CD1 mouse assessed as decrease in bacterial load relative to control in lung at 50 mg/kg, ip; type: functional; conditions: route intraperitoneal
Outline: (§2)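 Female CD-1 mice, 6 weeks old, infected intravenously via the caudal vein with about 10⁷ viable M. tuberculosis ATCC 35801. Intraperitoneal treatment for 10 days after inoculation.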

Vero [4] = experiment: Cytotoxicity against Vero cell line; type: functional, cell-based; conditions: Chlorocebus sabaeus
[5] = test system: Mycobacterium tuberculosis; experiment: Activity against Mycobacterium tuberculosis H37Rv infected in CD1 mouse assessed as decrease in bacterial load relative to control in spleen at 50 mg/kg, ip; type: functional; conditions: route intraperitoneal; outline: as §2
Vero [6] = experiment: Selectivity index, IC50 for Vero cell line/ MIC for Mycobacterium tuberculosis H37Rv; type: functional
Outline: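 Vero cells were exposed to compound at 62.5 µg/mL for 72 h. Viability was read by MTT conversion to formazan. Selectivity index is the Vero IC50 divided by the agar-dilution MIC against the listed strain.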

[7] = test system: Mycobacterium tuberculosis; experiment: Activity against Mycobacterium tuberculosis H37Rv infected in CD1 mouse assessed as decrease in bacterial load relative to control in lung at 25 mg/kg, ip; type: functional; conditions: route intraperitoneal; outline: as §2
[8] = test system: Mycobacterium tuberculosis; experiment: Activity against Mycobacterium tuberculosis H37Rv infected in CD1 mouse assessed as decrease in bacterial load relative to control in spleen at 25 mg/kg, ip; type: functional; conditions: route intraperitoneal; outline: as §2

SMILES | MIC [1] | IC50 (Vero [4]) | further results
COc1ccc(/C=N/N=C(\S)Nc2ncc(C3CCC3)o2)cc1 | 6.25 mg/L (≈ 18.9 µM) | – | –
C/C(=N\N=C(/S)Nc1ncc(C2CCC2)o1)c1ccc(O)cc1 | 3.12 mg/L (≈ 9.44 µM) | – | –
N/N=C(\S)Nc1ncc(C2CCC2)o1 | – | – | Activity [2]: inactive
COc1c(N2CCNC(C)C2)c(F)cc2c(=O)c(C(=O)O)cn(C3CC3)c12 (stereo not drawn) [GATIFLOXACIN] | 0.2 mg/L (≈ 0.533 µM) | > 62.5 mg/L | Log10 cfu [3]: 6.02; Log10 cfu [5]: 6.24
S=C(NN=C(Cc1ccccc1)Cc1ccccc1)Nc1ncc(C2CCC2)o1 | 6.25 mg/L (≈ 15.4 µM) | – | –
S=C(N/N=C(\c1ccccc1)c1ccc(Br)cc1)Nc1ncc(C2CCC2)o1 | 0.05 mg/L (≈ 0.11 µM) | > 62.5 mg/L | Log10 cfu [3]: 5.78; Log10 cfu [5]: 5.12
COc1cc(/C=N/N=C(\S)Nc2ncc(C3CCC3)o2)ccc1O | 12.5 mg/L (≈ 36.1 µM) | – | –
Oc1ccccc1/C=N/N=C(\S)Nc1ncc(C2CCC2)o1 | 6.25 mg/L (≈ 19.8 µM) | – | –
C/C(=N\N=C(/S)Nc1ncc(C2CCC2)o1)c1ccccc1 | 3.12 mg/L (≈ 9.92 µM) | – | –
S=C(N/N=C/c1ccc(Cl)cc1)Nc1ncc(C2CCC2)o1 | 1.56 mg/L (≈ 4.66 µM) | – | –
CC[C@@H](CO)NCCN[C@@H](CC)CO [ETHAMBUTOL] | 1.56 mg/L (≈ 7.64 µM) | > 62.5 mg/L | –
O=[N+]([O-])c1cccc(/C=N/N=C(\S)Nc2ncc(C3CCC3)o2)c1 | 0.78 mg/L (≈ 2.26 µM) | < 62.5 mg/L | –
CO[C@H]1/C=C/O[C@@]2(C)Oc3c(C)c(O)c4c(O)c(c(/C=N/N5CCN(C)CC5)c(O)c4c3C2=O)NC(=O)/C(C)=C\C=C\[C@H](C)[C@H](O)[C@@H](C)[C@@H](O)[C@@H](C)[C@H](OC(C)=O)[C@@H]1C [RIFAMPIN] | 0.1 mg/L (≈ 0.122 µM) | > 62.5 mg/L | –
CN(C)c1ccc(/C=N/N=C(\S)Nc2ncc(C3CCC3)o2)cc1 | 3.12 mg/L (≈ 9.08 µM) | – | –
O=[N+]([O-])c1ccccc1/C=N/N=C(\S)Nc1ncc(C2CCC2)o1 | 0.78 mg/L (≈ 2.26 µM) | – | –
S=C(NN=C(c1ccccc1)c1ccccc1)Nc1ncc(C2CCC2)o1 | 0.1 mg/L (≈ 0.266 µM) | > 62.5 mg/L | Selectivity index (Vero [6]): >1250
Cc1ccc(/C=N/N=C(\S)Nc2ncc(C3CCC3)o2)cc1 | 3.12 mg/L (≈ 9.92 µM) | < 62.5 mg/L | –
C/C(=N\N=C(/S)Nc1ncc(C2CCC2)o1)c1ccc(N)cc1 | 0.78 mg/L (≈ 2.37 µM) | 62.5 mg/L (≈ 190 µM) | –
C/C(=N\N=C(/S)Nc1ncc(C2CCC2)o1)c1ccccc1O | 3.12 mg/L (≈ 9.44 µM) | – | –
NNC(=O)c1ccncc1 [ISONIAZID] | 0.05 mg/L (≈ 0.365 µM) | > 62.5 mg/L | Log10 cfu [7]: 5.12; Log10 cfu [8]: 4.11
Oc1[nH]c2ccccc2c1/N=N/C(S)=N/c1ncc(C2CCC2)o1 | 25 mg/L (≈ 73.2 µM) | – | –
C/C(=N\N=C(/S)Nc1ncc(C2CCC2)o1)c1ccc(C)cc1 | 0.78 mg/L (≈ 2.37 µM) | – | –
O=[N+]([O-])c1ccc(/C=N/N=C(\S)Nc2ncc(C3CCC3)o2)cc1 | 0.39 mg/L (≈ 1.13 µM) | < 62.5 mg/L | –
Oc1[nH]c2ccc(F)cc2c1/N=N/C(S)=N/c1ncc(C2CCC2)o1 | 12.5 mg/L (≈ 34.8 µM) | – | –
C/C(=N\N=C(/S)Nc1ncc(C2CCC2)o1)c1ccc([N+](=O)[O-])cc1 | 0.2 mg/L (≈ 0.556 µM) | 62.5 mg/L (≈ 174 µM) | –
